In article PMC3383288 (International Journal of Nanomedicine, 2012):

What was measured:
[1] = Toxicity dose-finding study in nude mice; assay type: in vivo
[2] = Tissue distribution in tumor-bearing mice; assay type: in vivo, nude mice; conditions: for AUC of DTX: native DTX 10 mg/kg
Procedure, shortened: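 Female nude mice bearing subcutaneous xenografts (cells in 50% Matrigel) got a single iv dose when tumors reached about 400 mm3. Free drug was sampled at 0.083, 1, 6, 24 and 48 h (n = 3 per time). Heart blood was taken under ether into heparin, and plasma was spun at 4°C. Organs were rinsed, stored at −30°C and homogenized 25% w/w in PBS pH 7.4. Drug was quantified by reversed-phase HPLC at 40°C.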

[3] = system: MDA-MB-231 human breast tumor; test: MDA-MB-231 human breast tumor xenograft model; assay type: in vivo, nude mice
Procedure, shortened: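 3 × 10^6 cells in 50% Matrigel were injected subcutaneously into the backs of female 5-week-old nude mice. Dosing started on day 0: three tail-vein iv injections at 4-day intervals, with an untreated control group. Tumor volume and body weight were tracked. Points are means of seven mice with standard error.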

[4] = system: OCUM-2MLN human scirrhous gastric carcinoma; test: OCUM-2MLN orthotopic scirrhous gastric carcinoma model; assay type: in vivo, nude mice; conditions: DTX 10 mg/kg; data not shown
[5] = Toxicology studies in mice; assay type: in vivo, mice (Crlj:CD1 (ICR)); conditions: for ALT / AST / CRE / UN: native DTX 10 mg/kg iv x3 at 4-day intervals, one mouse
Procedure, shortened: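 Male Crlj:CD1 (ICR) mice (n = 10) received iv dosing three times at 4-day intervals, and condition and body weight were followed for 49 days. Mice were killed one at a time for blood collection and autopsy, including macroscopic review of liver and bone marrow. AST, ALT, creatinine and urea nitrogen were run on a clinical chemistry analyzer, with hematology on an automated analyzer.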

[6] = Toxicology study in cynomolgus monkeys; assay type: in vivo
Procedure, shortened: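 Male cynomolgus monkeys aged 3–4 years (2.5–3.7 kg, n = 3) were dosed iv three times at 2-week intervals. Food consumption, general condition and body weight were followed for 42 days. White blood cell and neutrophil counts were monitored. Values are means of three monkeys with standard deviation.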

[7] = once-every-3-week schedule; cited from earlier work
advanced gastric cancer = conditions: monotherapy, patients with advanced gastric cancer; cited from earlier work
[8] = native DTX 3 mg/kg iv three times at 2-week intervals

## CC(=O)O[C@@]12CO[C@@H]1C[C@H](O)[C@@]1(C)C(=O)[C@H](O)C3=C(C)[C@@H](OC(=O)[C@H](O)[C@@H](NC(=O)OC(C)(C)C)c4ccccc4)C[C@@](O)([C@@H](OC(=O)c4ccccc4)[C@H]21)C3(C)C [Native DTX, Docetaxel]
[1]; mouse MTD 10 mg/kg, three times at 4-day intervals
  MTD converted to human equivalent: 30.3 mg/m^2
[1]; native DTX 15 mg/kg vs less than 15 mg/kg, iv three times every 4 days
  body weight change: significant decrease in body weight
[2]; Heart
  AUC of DTX: 9.5 μg/g or mL · h
[2]; Kidney
  AUC of DTX: 44.2 μg/g or mL · h
[2]; Liver
  AUC of DTX: 40.1 μg/g or mL · h
[2]; Lung
  AUC of DTX: 13.6 μg/g or mL · h
[2]; Plasma
  AUC of DTX: 6.7 μg/g or mL · h
[2]; Spleen
  AUC of DTX: 27.3 μg/g or mL · h
[2]; Tumor
  AUC of DTX: 12.6 μg/g or mL · h
[2]; native DTX 10 mg/kg iv
  time DTX in plasma remained over 0.1 μg/mL: less than 5 hours
[3]; native DTX 10 mg/kg iv x3, mice bearing MDA-MB-231 xenograft
  maximum body weight loss: approximately 10%
[3]; three injections at 4-day intervals, NC-6301 50 mg/kg, native DTX 10 mg/kg
  effect on tumor growth: transient and slight regression
[4]
  body weight loss compared with NC-6301 at the higher dose: worse
[5]; Day 1
  ALT: 28 U/L
  AST: 85 U/L
  CRE: 0.07 mg/dL
  UN: 26.1 mg/dL
[5]; Day 7
  ALT: 44 U/L
  AST: 239 U/L
  CRE: 0.17 mg/dL
  UN: 27.1 mg/dL
[5]; Day 10
  ALT: 23 U/L
  AST: 91 U/L
  CRE: 0.14 mg/dL
  UN: 25.4 mg/dL
[5]; Day 14
  ALT: 19 U/L
  AST: 62 U/L
  CRE: 0.20 mg/dL
  UN: 30.5 mg/dL
[5]; Day 21
  ALT: 24 U/L
  AST: 71 U/L
  CRE: 0.12 mg/dL
  UN: 20.0 mg/dL
[5]; Day 28
  ALT: 22 U/L
  AST: 65 U/L
  CRE: 0.15 mg/dL
  UN: 41.4 mg/dL
[5]; Day 35
  ALT: 46 U/L
  AST: 171 U/L
  CRE: 0.12 mg/dL
  UN: 28.0 mg/dL
[5]; Day 42
  ALT: 27 U/L
  AST: 83 U/L
  CRE: 0.11 mg/dL
  UN: 22.1 mg/dL
[5]; Day 49
  ALT: 22 U/L
  AST: 56 U/L
  CRE: 0.12 mg/dL
  UN: 23.5 mg/dL
[5]; NC-6301 50 mg/kg, native DTX 10 mg/kg, data not shown
  myelosuppression: mild and transient
[5]; three injections, NC-6301 50 mg/kg, native DTX 10 mg/kg, 49 days
  change in liver- or kidney-related blood test markers: No significant change
[6]; native DTX 3 mg/kg
  adverse effects: adverse effects including gastrointestinal symptoms
[6]; [8]
  additional weight lost compared with animals administered NC-6301: up to 20%
  white blood cell count and neutrophil count: significantly decreased
[6]; native DTX 3 mg/kg, NC-6301 3 or 6 mg/kg, iv three times at 2-week intervals
  decrease in food consumption: critical decrease
[7]
  MTD in humans: 100 mg/m^2
Advanced gastric cancer
  response rate: 20%
